Test results taken from ChEMBL document CHEMBL1149859, “Proteasome inhibition by peptide-semicarbazones” (Bioorg Med Chem, 2008).
pEC50, pIC50: −log10 of the molar value. Active and inactive are the calls of the source. The calls are words filed in the database; no cut-off is given here.

Legend:
A549 = assay: Inhibition of TNF-alpha-induced NF-kappaB transcriptional activation in human A549 cells by SEAP reporter gene assay; type: functional, cell-based
Summary of the method: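 A549 cells stably transfected with a pNF-κB-SEAP reporter, seeded at 2 × 10^4/well and attached overnight. Preincubated 5 h with compound at 100, 30, 10, 3, 1, 0.3, 0.1 and 0 µM, then stimulated with 10 ng/ml TNF-α for 22 h. Supernatant SEAP read by chemiluminescence; viability checked in parallel with CellTiter-Blue.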

[1] = Inhibition of human 20S proteasome by fluorescence spectroscopy
Summary of the method: (§1)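 20S proteasome (1.3 µg) activated in 25 mM Hepes pH 7.5, 0.5 mM EDTA, 0.033% SDS for 10 min at room temperature. Added to compound in DMSO with 75 µM Suc-LLVY-AMC. AMC release followed 20 min at 30 °C (ex 360, em 465 nm) as RFU/min. IC50 from eight concentrations, triplicates on one day.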

PBMC = assay: Antiproliferative activity against human peripheral blood mononuclear cells after 48 hrs by ELISA; type: cell-based
Summary of the method: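 Human PBMC isolated by density gradient, 100,000–200,000 cells/well in RPMI 1640 with 10% heat-inactivated FBS. Stimulated with 20 µg/ml PHA-L and exposed to compound at 0.4–50 µM for 48 h at 37 °C, 5% CO2. BrdU (10 µM) added for a further 4 h. Cells fixed and DNA denatured; incorporated BrdU detected with anti-BrdU-POD.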

[2] = Inhibition of chymotrypsin-like site of human 20S proteasome; summary of the method: as §1
[3] = Inhibition of peptidylglutamyl peptide hydrolyzing site of human 20S proteasome
Summary of the method: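 Peptidylglutamyl-peptide hydrolysing activity of SDS-activated 20S proteasome (1.3 µg; 25 mM Hepes pH 7.5, 0.5 mM EDTA, 0.033% SDS, 10 min preincubation at room temperature). Substrate was 75 µM Z-LLE-βNA with compound in DMSO. Fluorescence followed 20 min at 30 °C as RFU/min. IC50 from eight concentrations, triplicates on one day.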

pEC50 (A549)	pIC50 [1]	pIC50 [2]	pIC50 [3]	SMILES	Activity (A549)	pIC50 (PBMC)
6.10	6.40			O=C1CN(/N=C/[C@@H](Cc2ccccc2)NC(=O)[C@H](Cc2c[nH]c3ccccc23)NC(=O)[C@H](Cc2c[nH]c3ccccc23)NC(=O)OCc2ccccc2)C(=O)N1		
5.06	7.00			O=C1CN(/N=C/[C@H](Cc2ccccc2)NC(=O)[C@H](Cc2c[nH]c3ccccc23)NC(=O)[C@H](Cc2c[nH]c3ccccc23)NC(=O)CCc2ccc(O)cc2)C(=O)N1		
	7.00			O=C1CN(/N=C/[C@H](Cc2ccccc2)NC(=O)[C@H](Cc2c[nH]c3ccccc23)NC(=O)[C@H](Cc2c[nH]c3ccccc23)NC(=O)CCCCC2SCC3NC(=O)NC32)C(=O)N1 (stereo partly drawn)	inactive	4.54
5.52	5.96			O=C1CN(/N=C/[C@H](Cc2c[nH]c3ccccc23)NC(=O)[C@H](Cc2c[nH]c3ccccc23)NC(=O)[C@H](Cc2c[nH]c3ccccc23)NC(=O)OCc2ccccc2)C(=O)N1		
5.24	6.70			NC(=O)N/N=C/[C@H](Cc1ccccc1)NC(=O)[C@H](Cc1c[nH]c2ccccc12)NC(=O)[C@H](Cc1c[nH]c2ccccc12)NC(=O)OCc1ccccc1		
5.74	7.00	7.00	5.43	NC(=O)N/N=C/[C@H](Cc1c[nH]c2ccccc12)NC(=O)[C@H](Cc1c[nH]c2ccccc12)NC(=O)[C@H](Cc1c[nH]c2ccccc12)NC(=O)OCc1ccccc1		5.85
5.31	5.80			O=C1CN(/N=C/[C@H](Cc2ccccc2)NC(=O)[C@H](Cc2c[nH]c3ccccc23)NC(=O)[C@H](Cc2c[nH]c3ccccc23)NC(=O)OCc2ccncc2)C(=O)N1		
6.40	6.70	6.70	5.92	O=C1CN(/N=C/[C@H](Cc2ccccc2)NC(=O)[C@H](Cc2c[nH]c3ccccc23)NC(=O)[C@H](Cc2c[nH]c3ccccc23)NC(=O)OCc2ccccc2)C(=O)N1		6.15
